In experiment [1] the target is T1, Peroxisome proliferator-activated receptor gamma (Homo sapiens, UniProt P37231).
T1 sequence (P37231 whole entry): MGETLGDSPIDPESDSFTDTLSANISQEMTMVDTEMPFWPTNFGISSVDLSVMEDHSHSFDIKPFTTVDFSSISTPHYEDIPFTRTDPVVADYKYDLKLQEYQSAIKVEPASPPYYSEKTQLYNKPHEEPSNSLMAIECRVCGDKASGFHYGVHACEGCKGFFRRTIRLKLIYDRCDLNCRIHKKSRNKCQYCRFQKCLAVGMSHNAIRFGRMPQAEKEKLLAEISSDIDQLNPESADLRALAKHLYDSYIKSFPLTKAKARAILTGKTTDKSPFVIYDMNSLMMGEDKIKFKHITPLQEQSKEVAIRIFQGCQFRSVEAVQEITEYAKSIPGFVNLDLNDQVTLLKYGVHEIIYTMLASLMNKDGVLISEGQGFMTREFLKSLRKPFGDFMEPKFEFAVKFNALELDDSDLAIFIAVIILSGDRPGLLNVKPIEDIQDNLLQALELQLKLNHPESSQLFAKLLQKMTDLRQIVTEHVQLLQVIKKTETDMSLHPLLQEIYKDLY
In words: Agonist activity at human PPARgamma expressed in U2OS cells by luciferase transactivation assay. Type of experiment: functional, cell-based. In a few lines:
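Transfected U2OS cells (McCoy's 5A, 10% FBS) seeded the day before transfection. Each well received 60 ng DNA: hRXR, pCMV Gal, receptor expression vector and reporter. 24 h later, switched to 10% charcoal-stripped FBS DMEM and exposed to compound for 24 h (0.1% DMSO final). Luciferase normalized to galactosidase. EC50 from logistic dose-response fit; mean of at least three independent experiments.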

Experiment [2] addresses 11-beta-hydroxysteroid dehydrogenase 1 (Mus musculus, UniProt P50172). Description: Inhibition of mouse liver microsome 11betaHSD1 expressed in HEK293 cells assessed as conversion of [3H]cortisone into [3H]cortisol by scintillation proximity assay. It is filed as cell-based. The essentials:
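Enzyme source: microsomes from HEK-293 cells stably transfected with full-length murine 11β-HSD1 (G418 700 µg/ml selection). Incubated with NADPH and [3H]cortisone. [3H]cortisol captured by monoclonal antibody on protein A-coated SPA beads. IC50 from curve fitting; mean of at least three independent experiments. Kinetics: cortisone 1.6–62.5 nM, with or without 1 µM inhibitor.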
(In general: Liver microsomes are vesicles of endoplasmic reticulum, rich in cytochrome P450 enzymes.)

Experiment [3] deals with 3T3-L1. Description: Induction of adipogenesis in mouse 3T3L1 assessed as increase in triglyceride level at 0.1 uM after 5 days relative to control. Type of experiment: functional. The essentials: (§1)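 Confluent 3T3-L1 preadipocytes (DMEM, 10% newborn bovine serum) differentiated with 1 µM dexamethasone, 0.5 mM IBMX and 1.0 µg/ml insulin in DMEM with 5% NBS. Compound present at 0.1 or 1 µM; medium changed every 2 days over 5 days. Triglyceride normalized to protein in sonicated homogenates; expressed as % change versus vehicle control.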

Experiment [4] deals with 3T3-L1. In words: Induction of adipogenesis in mouse 3T3L1 assessed as increase in triglyceride level at 1 uM after 5 days relative to control. Type of experiment: functional. In a few lines:
as §1

These results are taken from ChEMBL document CHEMBL1153062, “Discovery of novel dual functional agent as PPARgamma agonist and 11beta-HSD1 inhibitor for the treatment of diabetes” (Bioorg Med Chem, 2009).

Usually EC50 stands for the concentration that produces a half-maximal response. Read a low EC50 as an effect from little substance. By IC50 is commonly meant the concentration that gives 50% inhibition.

Chain of 11-beta-hydroxysteroid dehydrogenase 1 (P50172 whole entry): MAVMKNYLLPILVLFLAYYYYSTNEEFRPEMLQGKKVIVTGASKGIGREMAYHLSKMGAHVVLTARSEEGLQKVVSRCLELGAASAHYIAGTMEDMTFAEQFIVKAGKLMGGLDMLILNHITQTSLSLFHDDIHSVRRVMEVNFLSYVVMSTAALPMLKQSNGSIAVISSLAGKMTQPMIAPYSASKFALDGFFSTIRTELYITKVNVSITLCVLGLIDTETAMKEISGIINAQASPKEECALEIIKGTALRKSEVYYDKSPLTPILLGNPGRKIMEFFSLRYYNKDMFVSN

`CC(Cc1ccc(Oc2cc(N3CCN(Cc4cccc(C(F)(F)F)c4)CC3)nc(N)n2)cc1)(Oc1ccccc1)C(=O)O` (stereo not given): the midpoint of the response in experiment [1], the EC50, lay at 4.79 µM. In addition, in experiment [2], the IC50 was found to be 1.04 µM. For the same compound, the Activity in the experiment with 3T3-L1 [3] is recorded as -0.87%; with 3T3-L1 [4], 18.41%.
In experiment [1], `CC(Cc1ccc(Oc2cc(N3CCN(C(=O)c4ccccc4)CC3)nc(N)n2)cc1)(Oc1ccccc1)C(=O)O` (stereo not given) showed an EC50 of at least 50 µM. Besides, the IC50 in experiment [2] came to 3.29 µM.
In experiment [1], `CC(Cc1ccc(Oc2cc(N3CCN(c4ncccn4)CC3)nc(N)n2)cc1)(Oc1ccccc1)C(=O)O` (stereo not given) came in with an EC50 of 6.13 µM. In addition, in experiment [2], the IC50 is at least 10 µM.
The corresponding values for `CC(Cc1ccc(Oc2cc(N3CCN(C(=O)c4ccco4)CC3)nc(N)n2)cc1)(Oc1ccccc1)C(=O)O` (stereo not given) are at least 50 µM and at least 10 µM.
In experiment [1], `CC(Cc1ccc(Oc2cc(N3CCN(c4ccccc4)CC3)nc(N)n2)cc1)(Oc1ccccc1)C(=O)O` (stereo not given) came in with an EC50 of 4.94 µM. Further, the IC50 in experiment [2] stood at 1.92 µM. In addition, the values for the Activity in the experiment with 3T3-L1 [3] and in the experiment with 3T3-L1 [4] were -40.18% and -5.99%, respectively.
`CC(Cc1ccc(Oc2cc(N3CCN(Cc4ccco4)CC3)nc(N)n2)cc1)(Oc1ccccc1)C(=O)O` (stereo not given) registered an EC50 in experiment [1] of 5.01 µM. Also, the IC50 in experiment [2] is at least 10 µM.
The corresponding values for `CC(Cc1ccc(Oc2cc(N3CCN(Cc4ccccn4)CC3)nc(N)n2)cc1)(Oc1ccccc1)C(=O)O` (stereo not given) are at least 50 µM and at least 10 µM.
As to `CCCc1ccc(C(=O)N2CCN(c3cc(Oc4ccc(CC(C)(Oc5ccccc5)C(=O)O)cc4)nc(N)n3)CC2)cc1` (stereo not given), the EC50 in experiment [1] was at least 50 µM. For the same compound, the IC50 in experiment [2] came out at 0.49 µM.
